# Most compounds without a hit are left out; they make up all but 2.1% or so of the library.
# EWS-Fli inh: blocks EWS/Fli oncoprotein-driven transcription; A673 NR0B1-luciferase reporter, viability-normalised; actives 0.67% (n = 350,000); inhibition, % at 12.6 µM; AID 651661;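 active = mean inhibition of at least 50% after viability correction, with every replicate also passing that limit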;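 note: firefly luciferase signal divided by Alamar Blue viability fluorescence both relative to DMSO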
# PAX8 inh HTS: PAX8 transcriptional activity inhibition; RMG-I TPO-luciferase reporter, SteadyGlo, 24 h; AID 652154; actives 1.2% (n = 360,000); inhibition, % at 12.6 µM;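 active = mean replicate inhibition at least 60% with every replicate also reaching 60%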;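 note: luciferase light reporting Pax8 driven TPO promoter activity; plate controls were median of neutral control wells for no effect and mitoxantrone controls for full effect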
# FN deposition inh: fibronectin deposition inhibition | AH1F fibroblasts, Alexa488-fibronectin deposition fluorescence, overnight | inhibition, % at 12.6 µM | actives 0.086% (n = 350,000) | AID 743247;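 active = mean inhibition across replicates of 30% or more, regardless of how many single replicates reach that level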;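 note: positive control wells lacked labelled fibronectin entirely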
#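 Material: AH1F fibroblast monolayer depositing Alexa488-labelled fibronectin into matrix | Input: 10000 AH1F cells/well | Medium: DMEM plus 2% serum, read in PBS | Reagent: Alexa488-fibronectin, 24 nM final in well | Compound dosing: One dose per compound, pinned | Schedule: 1 h adhesion, overnight exposure | Measured by: Fluorescence at 485 nm excitation, 525 nm emission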
# aSyn UTR inh: MLPCN primary screen, SNCA 5' untranslated region. AID 1813. actives 0.82% (n = 300,000). inhibition, % (tested at 7.5 µM). alpha-synuclein 5'UTR reporter, inhibitor activity; in the data active = inhibition above about 60%;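 note: H4 neuroglioblastoma cells stably carrying SNCA 5'UTR luciferase fusion; 0% = DMSO wells and 100% = positive control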
# Shn3 3UTR inh: Schnurri-3 reporter inhibition in Clone20 osteoblasts. Clone20 osteoblast Shn3 3'UTR firefly luciferase, 24 h. inhibition, % at 12.5 µM. actives 0.52% (n = 360,000);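 active = mean inhibition of at least 75% with every replicate also reaching 75%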;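 note: 0% = median of neutral control wells and 100% = pilot-screen positive control compound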
# LMP1 NFkB inh: Epstein-Barr LMP1 NF-kappaB reporter inhibition | LMP1-induced NF-kappaB luciferase reporter cells, luminescence | inhibition, % at 12.5 µM | actives 0.69% (n = 350,000) | AID 504558; in the data active = inhibition above about 41%;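 note: 0% = neutral control wells and 100% = reference inhibitor control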
# * = called active by the depositor; ? = inconclusive; . = no result given.
SMILES,EWS-Fli inh,PAX8 inh HTS,FN deposition inh,aSyn UTR inh,Shn3 3UTR inh,LMP1 NFkB inh
COc1ccc2c3c([nH]c2c1)[C@H](CO)N(Cc1ccccc1Cl)CC31CN(C(C)=O)C1,-7.7,.,.,.,.,.
CCn1c2ccccc2c2cc(/C=N/n3cn[nH]c3=S)ccc21,.,.,-8.1,7.0,4.3,80.2*
Cc1ccc(S(=O)(=O)N2CCOCC2)cc1C(=O)Nc1ccccc1F,4.6,-4.0,1.4,5.2,7.8,-3.6
C[C@@H]1CC=CC[C@@H](c2cccc(Cl)c2)NC(=O)[C@H](C)N(C)C(=O)c2ccccc2O1 (mixture of isomers),.,.,-15.6,.,.,.
O=C(Nc1nc(-c2ccccn2)cs1)c1ccccc1-n1cnnn1,-2.6,59.2,3.5,98.3*,94.6*,23.3
c1c2c(cc3sc(N4CCOCC4)nc13)OCCO2,.,38.1,-9.3,94.2*,42.9,62.5*
C[C@@H]1C(=O)NCCC=CC[C@H](C)Oc2ccccc2C(=O)N1C (mixture of isomers),.,.,-1.1,.,.,.
N#Cc1ccc(N2CCc3ccccc3C2)c([N+](=O)[O-])c1,.,-11.3,3.9,81.1*,11.1,7.6
CC(C)CCn1nc(C(=O)Nc2nc3c(s2)CCCC3)c2ccccc2c1=O,-7.3,1.2,10.8,67.6*,14.9,5.0
COc1ccc([C@@]23Oc4cc(OC)cc(OC)c4[C@]2(O)[C@H](O)[C@H](C(=O)N(C)C)[C@H]3c2ccccc2)cc1,23.0,86.8*,17.9,.,91.1*,81.8*
CCN1CCN(Cc2ccc(NC(=O)c3ccc(C)c(NC(=O)c4nccnc4N)c3)cc2C(F)(F)F)CC1,20.0,5.1,6.4,6.1,35.6,57.3*
COC(=O)c1cn(NC(=O)c2cc([N+](=O)[O-])ccc2F)c(=O)c2ccccc12,0.5,42.4,-3.8,2.7,93.6*,85.9*
Cc1cccc(-c2noc(-c3ccc4c(c3)OCO4)n2)c1,31.9,-46.2,-5.7,48.6,-4.7,-38.6
C/C(CC(=O)NCc1ccco1)=N\NC(=O)COc1ccc(C)cc1,3.8,64.7*,-7.5,6.9,16.4,8.6
CCCNC(=O)N1C[C@@H](C)[C@H](OC)CN(C)C(=O)c2cc(NC(=O)CCC)ccc2OC[C@H]1C,-2.4,-3.2,-3.8,.,.,.
Cc1ccc(NC2=C(Cl)C(=O)c3ccccc3C2=O)cc1,?,-89.4,6.7,?,-59.3,-5.9
COc1ccccc1C#Cc1ccc([C@@H]2[C@H]3CN(C(=O)C4CC4)CCCCN3[C@H]2CO)cc1,-11.8,49.0,.,.,.,.
O=C(CC1CC1)Nc1ccc2c(c1)[C@H]1C[C@H](CC(=O)N3CCOCC3)O[C@H](CO)[C@H]1O2,5.3,4.5,-11.1,.,.,.
Cc1ccc(OCC(=O)Nc2ccc3c(c2)nc(CCN2CCN(c4ccccn4)CC2)n3C)cc1,15.6,52.1,6.7,.,12.5,10.6
O=C(CN1C(=O)c2ccccc2S1(=O)=O)c1ccc(Cl)cc1Cl,.,111.5*,0.3,77.7*,83.2,79.2*
C[C@@H]1CCCCO[C@H](CN(C)Cc2ccc(C(=O)O)cc2)[C@@H](C)CN([C@H](C)CO)C(=O)c2cc(NC(=O)Nc3ccc(C(F)(F)F)cc3)ccc2O1,-7.0,-13.9,.,.,.,.
O=C(Nc1ccc(C(F)(F)F)cc1)Nc1ccc2c(c1)[C@H]1C[C@H](CC(=O)N3CCc4ccccc4C3)O[C@H](CO)[C@H]1O2,15.3,82.4*,3.8,.,.,.
CCOc1ccc(C(CN2CCOCC2)C(C)=O)cc1OC (stereo unspecified),6.5,101.8*,13.3,.,60.2,.
CC(C)CC#Cc1ccc2c(c1)O[C@H](CN(C)Cc1ccc(F)cc1)[C@H](C)CN([C@H](C)CO)S2(=O)=O,35.6,76.3*,.,.,.,.
NC(=O)C(Cc1ccccc1)NS(=O)(=O)c1ccc(N2CCCC2=O)cc1 (stereo unspecified),.,.,.,12.3,9.4,-7.5
SMILES,EWS-Fli inh,PAX8 inh HTS,FN deposition inh,aSyn UTR inh,Shn3 3UTR inh,LMP1 NFkB inh
NC(N)=N/N=C/c1ccc(Br)cc1,56.0*,-15.2,-2.3,-8.5,-9.8,5.3
O=C(c1ccc(Br)cc1)C(CN1CCOCC1)c1ccccc1 (stereo unspecified),40.8,39.4,34.2*,-152.2,96.2*,-8.4
C[C@@H]1CN([C@@H](C)CO)C(=O)c2cc(NC(=O)Cc3ccccc3)ccc2O[C@@H](C)CCCCO[C@H]1CN(C)S(=O)(=O)c1cccs1,9.0,-11.7,.,.,.,.
CCOC(=O)N/N=C/c1c(C)nn(-c2ccccc2Cl)c1Cl,.,-156.3,3.5,-90.6,-32.9,-15.5
Cc1ccc(-n2c(=O)c3c(c4cc(C)ccc4n3C)n(CC(=O)NCC3CCCO3)c2=O)cc1 (stereo unspecified),-2.0,-9.9,.,.,5.5,48.9*
CCC[C@@H](CN1CCC[C@H]1CN1C(N)=NC[C@@H]1Cc1ccccc1)N1C[C@@H](Cc2ccccc2)N(CCCC2CCCC2)C1=N,.,.,.,.,5.4,11.0
C[C@@H]1CN([C@@H](C)CO)C(=O)c2cc(NC(=O)Nc3cccc4ccccc34)ccc2O[C@@H]1CN(C)Cc1ccc(Oc2ccccc2)cc1,7.5,.,.,.,.,.
O=C(Nc1cccc(C(F)(F)F)c1)Nc1ccc(N2CCCC2)c(S(=O)(=O)Nc2ccccc2Cl)c1,.,89.6*,-2.7,92.7*,92.0*,22.3
O=C(O)c1ccc(NC2=C/C(=N/S(=O)(=O)c3cccs3)c3ccccc3C2=O)cc1,0.3,36.3,-3.5,.,17.5,-5.7
COc1ccc(-c2coc3c(C(=O)NCc4ccc(OC)c(OC)c4)cccc23)c(C)c1,10.4,51.1,-9.0,.,90.4*,.
C[C@H](CO)N1C[C@H](C)[C@@H](CN(C)C(=O)NC2CCCCC2)Oc2cc(C#Cc3ccc(F)cc3)ccc2S1(=O)=O,5.5,82.2*,-20.5,.,.,.
CN(C)CCCNC(=O)c1ccccn1,.,-7.1,6.9,11.0,2.8,-2.1
C[C@@H]1CN([C@H](C)CO)C(=O)c2cc(NC(=O)NC3CCCCC3)ccc2O[C@@H]1CN(C)Cc1ccc(Oc2ccccc2)cc1,-1.1,.,.,.,.,.
CNC(=O)c1cc(Cl)c(OC)c(OC)c1,2.5,6.3,4.6,-0.6,14.4,-1.6
C[C@@H]1CN([C@@H](C)CO)C(=O)c2cc(-c3ccccc3F)cnc2O[C@H]1CN(C)C(=O)CN(C)C,-23.4,.,2.1,.,.,.

# Source: PubChem BioAssay (Broad Institute)
